Drawing on PubChem BioAssay, this text covers viability, differential viability (reversal) and inhibition for three compounds.

A short description of experiment [1]: HUVEC growth inhibition – cell-based, human, primary screen (AID 575;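 active = viability at or below 30% in both replicate assays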;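 note: 100% = median of untreated cell wells with 0.1% DMSO on each plate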). As to conditions: HUVEC proliferation, CellTiter-Glo luminescence, 72 h; at 10 µM; stronger effect = lower value. A digest of the protocol:
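Assay system: primary human umbilical vein endothelial cells / Buffer or medium: endothelial basal medium with 2% FBS plus growth supplements / Compound dosing: one dose, 10 µM final, 0.1% DMSO / Timing: 72 h treatment at 37 °C / Signal: CTG luminescence / Benchmarks: 32 DMSO-only cell-control wells (high), 32 MePR drug-control wells (low) per plate / Plate: collagen-coated 384-well format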

Experiment [2] can be described thus: H69AR cell proliferation blockers – human, duplicate replicates, primary screen (AID 580;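 active = viability at or under a set limit in both replicates, limit being median viability minus 3 SD, cut at about 48% in these data, passing the limit was not always enough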;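 note: 100% = mean luminescence of untreated wells and 0% = no signal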). As to conditions: H69AR lung tumor cells viability, ATP luminescence, 72 h; at 10 µM; stronger effect = lower value.
Experiment [3] is described as follows: MRP1 drug-resistance reversers in H69AR cells – cell-based, doxorubicin co-treatment, pilot screen (AID 601;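 active = viability loss from added drug above about 55%, and viability with drug at most 40%, in both replicates, limit read from the data, passing the limit was not always enough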). The conditions noted are these: CellTiter-Glo, 72 h, at 10 µM; for differential viability (reversal): stronger effect = higher value.
Experiment [4] can be described thus: yeast transport mutant growth inhibition pilot in 384-well plates, post-Golgi transport modulator project (AID 636; in the data active = inhibition above about 31%). As to conditions: absorbance 615 nm, about 18 h, stronger effect = higher value.
Experiment [5] in a line: growth suppression of yeast trafficking mutant, preliminary HTS, modulators of trafficking downstream of Golgi apparatus project, 1536-format plate, OD 615 nm (AID 637). As to conditions: yeast transport mutant growth, absorbance 615 nm, 18 h; stronger effect = higher value.
Where [6] appears, read: H69AR cells + 2 uM doxorubicin, measured here: viability with 2 uM doxorubicin, stronger effect = lower value.
[7] abbreviates: H69AR cells, compound alone cytotoxicity.

Active and inactive are the calls of the source. Cut-off read from the data, not from the text of the source, unless noted: active = inhibition above about 30%; inactive = the rest.

In the case of `CCCSc1nc(N)c(C#N)c(-c2ccc(C)cc2)c1C#N`, the viability in experiment [1] was 79.6% (inactive); in experiment [2], 70.3% (inactive); in experiment [3] (setting [6]), 80.4%; in experiment [3] (setting [7]), 70.3%. The differential viability (reversal) in experiment [3] (H69AR cells + 2 uM doxorubicin) is -10.1% (inactive). Besides, the figures for the inhibition in experiment [4] and in experiment [5] were -2.67% (inactive) and 4.76% (inactive), respectively.

Regarding `O=C(CCCn1c(=O)c2sccc2n(CC(=O)NCc2ccco2)c1=O)NCc1ccco1`, the viability is 90.4% (inactive) in experiment [1], 100% (inactive) in experiment [2], 80% in experiment [3] (setting [6]) and 100% in experiment [3] (setting [7]). In addition, the differential viability (reversal) in experiment [3] (H69AR cells + 2 uM doxorubicin) was 20% (inactive). Moreover, the inhibition in experiment [4] was -2.86% (inactive); in experiment [5], 2.54% (inactive).

Take `Cc1ccc(N2CC(C(=O)Nc3ccc4c(c3)OCO4)CC2=O)cc1` (stereo unspecified): the viability was 101% (inactive) in experiment [1], 99.6% (inactive) in experiment [2], 87.6% in experiment [3] (setting [6]) and 99.6% in experiment [3] (setting [7]). Moreover, in experiment [3] (H69AR cells + 2 uM doxorubicin), the differential viability (reversal) was 12% (inactive). For the same compound, the figures for the inhibition in experiment [4] and in experiment [5] were -3.25% (inactive) and -0.79% (inactive), respectively.
